pIC50: −log10 of the molar value. The source made the active and inactive calls. No cut-off for these calls is given here.
Legend:
[1] = target: T1, Protein cereblon/NAD-dependent protein deacetylase sirtuin-2 (Homo sapiens) (UniProt Q8IXJ6+Q96SW2); assay: Protac activity at CRBN/SIRT2 in human MCF7 cells assessed as SIRT2 degradation at 50 uM after 48 hrs by immunoblot analysis; type: cell-based
Summary of the method: (§1)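 MCF7 cells given a range of concentrations below and above 5 μM (0.5 to 50 μM) for 48 h; SIRT2 measured by immunoblot against vehicle-treated cells.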

[2] = target: T2, NAD-dependent protein deacetylase sirtuin-2 (Homo sapiens, UniProt Q8IXJ6); assay: Inhibition of human SIRT2 defatty-acylation activity using peptide substrate in presence of NAD+ by HPLC analysis
T2 sequence (Q8IXJ6 whole entry): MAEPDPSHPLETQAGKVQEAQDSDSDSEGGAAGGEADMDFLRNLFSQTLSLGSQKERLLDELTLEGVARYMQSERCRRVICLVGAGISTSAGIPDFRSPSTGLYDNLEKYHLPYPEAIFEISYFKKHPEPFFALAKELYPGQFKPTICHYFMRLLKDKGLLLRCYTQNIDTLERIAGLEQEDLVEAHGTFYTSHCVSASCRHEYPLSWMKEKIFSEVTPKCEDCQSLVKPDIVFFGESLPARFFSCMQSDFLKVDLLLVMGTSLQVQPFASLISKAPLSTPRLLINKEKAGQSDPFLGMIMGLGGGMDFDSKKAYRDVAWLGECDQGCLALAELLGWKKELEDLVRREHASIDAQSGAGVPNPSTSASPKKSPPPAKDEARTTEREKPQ

[3] = target: T1, Protein cereblon/NAD-dependent protein deacetylase sirtuin-2 (Homo sapiens); assay: Protac activity at CRBN/SIRT2 in human MCF7 cells assessed as SIRT2 degradation at 10 uM by immunoblot analysis; type: cell-based; conditions: TDE = time-dependent effect
Summary of the method: (§2)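 MCF7 cells treated at a fixed concentration (10 or 25 μM) and harvested at several incubation times; SIRT2 level read by immunoblot.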

[4] = target: NAD-dependent protein deacylase sirtuin-6 (Homo sapiens, UniProt Q8N6T7); assay: Inhibition of human SIRT6 deacetylation activity using H3K9Ac as substrate preincubated for 15 mins in presence of NAD+ followed by substrate addition by HPLC analysis
Chain of NAD-dependent protein deacylase sirtuin-6 (Q8N6T7 whole entry): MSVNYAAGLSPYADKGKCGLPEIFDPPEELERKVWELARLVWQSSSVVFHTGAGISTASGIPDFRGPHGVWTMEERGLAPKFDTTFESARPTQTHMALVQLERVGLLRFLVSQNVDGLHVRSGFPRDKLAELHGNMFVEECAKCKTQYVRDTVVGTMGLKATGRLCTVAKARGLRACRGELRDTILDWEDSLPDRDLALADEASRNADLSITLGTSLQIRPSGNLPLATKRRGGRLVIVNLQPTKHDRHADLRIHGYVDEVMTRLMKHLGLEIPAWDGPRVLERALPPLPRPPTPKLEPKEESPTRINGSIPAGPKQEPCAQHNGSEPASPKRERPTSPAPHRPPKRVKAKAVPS
Summary of the method: (§3)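 In vitro sirtuin reaction mixture with compound at a range of concentrations. Compound was preincubated with NAD+ and the enzyme before the substrate peptide was added. IC50 taken from the concentration series.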

[5] = target: T1, Protein cereblon/NAD-dependent protein deacetylase sirtuin-2 (Homo sapiens); assay: Protac activity at CRBN/SIRT2 in human HEK293T cells assessed as abundance ratio at 5 uM incubated for 16 hrs by TMT global proteomics assay relative to DMSO; type: cell-based; conditions: HEK-293T
Summary of the method: (§4)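 HEK 293T cells were treated for 16 h. Global proteome was quantified by Tandem Mass Tag labelling. The abundance ratio of each sirtuin was taken against DMSO-treated cells.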

[6] = tested on: MCF7; assay: Cytotoxicity against human MCF7 cells assessed as reduction in cell viability after 72 hrs; type: functional, cell-based
Summary of the method: (§5)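 Cells incubated with compound or thalidomide for 72 h; cell viability read out at the end of exposure.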

[7] = target: T1, Protein cereblon/NAD-dependent protein deacetylase sirtuin-2 (Homo sapiens); assay: Protac activity at CRBN/SIRT2 in human MCF7 cells assessed as SIRT2 degradation at 25 uM by immunoblot analysis; type: cell-based; summary of the method: as §2
[8] = target: T3, Protein cereblon/NAD-dependent protein deacetylase sirtuin-1 (Homo sapiens) (UniProt Q96EB6+Q96SW2); assay: Protac activity at CRBN/SIRT1 in human HEK293T cells stably expressing flag-tagged K-Ras4a-G12V assessed as inhibition of SIRT2 defatty-acylation at 1 uM incubated for 48 hrs by immunoblot analysis; type: cell-based; conditions: HEK-293T
T3 sequence (Q96EB6 whole entry, looked up): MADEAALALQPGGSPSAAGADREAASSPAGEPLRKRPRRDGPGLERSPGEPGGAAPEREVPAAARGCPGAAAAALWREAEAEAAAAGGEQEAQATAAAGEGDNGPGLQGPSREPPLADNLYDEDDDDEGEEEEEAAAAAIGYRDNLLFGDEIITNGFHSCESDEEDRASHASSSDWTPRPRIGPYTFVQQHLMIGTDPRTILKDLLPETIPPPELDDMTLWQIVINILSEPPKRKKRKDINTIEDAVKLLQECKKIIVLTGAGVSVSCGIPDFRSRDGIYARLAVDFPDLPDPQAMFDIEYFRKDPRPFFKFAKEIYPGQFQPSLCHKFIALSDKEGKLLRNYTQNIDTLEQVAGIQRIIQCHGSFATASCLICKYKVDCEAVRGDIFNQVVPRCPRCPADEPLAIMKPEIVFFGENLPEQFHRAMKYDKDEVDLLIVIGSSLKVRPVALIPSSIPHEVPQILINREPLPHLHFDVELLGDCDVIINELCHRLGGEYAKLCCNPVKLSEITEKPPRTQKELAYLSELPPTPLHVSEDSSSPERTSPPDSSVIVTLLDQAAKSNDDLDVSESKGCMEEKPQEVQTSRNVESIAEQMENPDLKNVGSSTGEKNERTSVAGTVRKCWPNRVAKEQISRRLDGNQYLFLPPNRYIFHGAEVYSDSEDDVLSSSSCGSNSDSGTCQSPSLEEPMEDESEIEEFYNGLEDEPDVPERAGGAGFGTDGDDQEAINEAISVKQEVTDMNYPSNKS
T3 sequence (Q96SW2 whole entry, looked up): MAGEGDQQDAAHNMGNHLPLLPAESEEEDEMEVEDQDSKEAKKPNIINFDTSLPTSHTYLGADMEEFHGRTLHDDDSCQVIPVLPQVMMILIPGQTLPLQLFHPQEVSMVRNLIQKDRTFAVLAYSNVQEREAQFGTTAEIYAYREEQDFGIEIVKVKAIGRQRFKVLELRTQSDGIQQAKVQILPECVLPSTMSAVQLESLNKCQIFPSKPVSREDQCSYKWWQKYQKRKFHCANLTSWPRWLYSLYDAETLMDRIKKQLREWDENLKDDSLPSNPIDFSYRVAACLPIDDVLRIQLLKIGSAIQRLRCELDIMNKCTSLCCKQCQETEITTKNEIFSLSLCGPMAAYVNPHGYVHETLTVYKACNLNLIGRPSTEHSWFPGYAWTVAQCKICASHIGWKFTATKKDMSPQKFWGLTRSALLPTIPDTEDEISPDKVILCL
Summary of the method: (§6)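 HEK 293T cells stably overexpressing Flag-tagged K-Ras4a-G12V (confirmed by pan-Ras blot) were exposed to 1 μM compound for 48 h. SIRT1, SIRT2 and SIRT3 levels were then read by immunoblot.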

[9] = tested on: MDA-MB-231; assay: Cytotoxicity against human MDA-MB-231 cells assessed as reduction in cell viability at 1 uM after 72 hrs; type: functional, cell-based
[10] = target: T1, Protein cereblon/NAD-dependent protein deacetylase sirtuin-2 (Homo sapiens); assay: Protac activity at CRBN/SIRT2 in human HEK293T cells stably expressing flag-tagged K-Ras4a-G12V assessed as inhibition of SIRT2 defatty-acylation at 1 uM incubated for 48 hrs by immunoblot analysis; type: cell-based; conditions: HEK-293T; summary of the method: as §6
[11] = target: T3, Protein cereblon/NAD-dependent protein deacetylase sirtuin-1 (Homo sapiens); assay: Protac activity at CRBN/SIRT1 in human MCF7 cells assessed as SIRT1 degradation at 5 to 10 uM after 48 hrs by immunoblot analysis; type: cell-based; conditions: dose microM 5-10, time 48.0 hrs
Summary of the method: (§7)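 MCF7 or BT-549 cells exposed to inhibitor at the indicated concentrations for 48 h; SIRT1, SIRT2 and SIRT3 levels read by immunoblot.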

[12] = target: T1, Protein cereblon/NAD-dependent protein deacetylase sirtuin-2 (Homo sapiens); assay: Protac activity at CRBN/SIRT2 in human MCF7 cells assessed as inhibition of SIRT2 deacetylation by measuring increase in acetylated-alpha tubulin level at 10 uM measured after 12 hrs by DAPI staining based immunofluorescence microscopic analysis; type: cell-based
Summary of the method: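 MCF7 cells treated for 12 h with 5 or 10 μM, DMSO as control. Acetyl-α-tubulin (K40) was imaged by immunofluorescence, and fluorescence intensity was quantified and normalized to vehicle.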

[13] = tested on: MDA-MB-231; assay: Cytotoxicity against human MDA-MB-231 cells assessed as reduction in cell viability after 72 hrs; type: functional, cell-based; summary of the method: as §5
[14] = target: T4, NAD-dependent protein deacetylase sirtuin-3, mitochondrial (Homo sapiens, UniProt Q9NTG7); assay: Inhibition of human SIRT3 deacetylation activity using H3K9Ac as substrate preincubated for 15 mins in presence of NAD+ followed by substrate addition by HPLC analysis; summary of the method: as §3
T4 sequence (Q9NTG7 whole entry): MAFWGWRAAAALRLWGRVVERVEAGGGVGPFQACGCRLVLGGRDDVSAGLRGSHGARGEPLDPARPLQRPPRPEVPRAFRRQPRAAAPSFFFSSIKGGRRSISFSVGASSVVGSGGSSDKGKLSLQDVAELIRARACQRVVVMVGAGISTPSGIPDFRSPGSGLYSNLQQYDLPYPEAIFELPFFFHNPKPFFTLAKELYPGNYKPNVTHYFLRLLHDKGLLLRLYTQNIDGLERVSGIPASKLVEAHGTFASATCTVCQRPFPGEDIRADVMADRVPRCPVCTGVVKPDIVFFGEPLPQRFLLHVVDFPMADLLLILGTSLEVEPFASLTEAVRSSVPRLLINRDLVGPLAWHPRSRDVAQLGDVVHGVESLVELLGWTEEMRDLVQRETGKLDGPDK

[15] = target: Protein cereblon/NAD-dependent protein deacylase sirtuin-6 (Homo sapiens) (UniProt Q8N6T7+Q96SW2); assay: Protac activity at CRBN/SIRT6 in human HEK293T cells assessed as abundance ratio at 5 uM incubated for 16 hrs by TMT global proteomics assay relative to DMSO; type: cell-based; conditions: HEK-293T; summary of the method: as §4
Chain of Protein cereblon/NAD-dependent protein deacylase sirtuin-6 (Homo sapiens) (Q8N6T7 2-355 limits assumed): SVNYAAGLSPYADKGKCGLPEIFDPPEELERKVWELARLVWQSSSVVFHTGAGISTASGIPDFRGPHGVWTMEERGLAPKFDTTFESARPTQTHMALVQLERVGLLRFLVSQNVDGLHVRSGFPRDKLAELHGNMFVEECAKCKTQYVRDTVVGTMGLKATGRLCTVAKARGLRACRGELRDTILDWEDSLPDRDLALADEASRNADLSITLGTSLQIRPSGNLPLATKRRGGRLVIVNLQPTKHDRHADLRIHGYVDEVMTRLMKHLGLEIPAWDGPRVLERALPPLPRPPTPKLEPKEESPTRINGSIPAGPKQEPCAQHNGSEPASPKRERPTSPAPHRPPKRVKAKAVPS
Chain of Protein cereblon/NAD-dependent protein deacylase sirtuin-6 (Homo sapiens) (Q96SW2 whole entry partner): as the sequence (Q96SW2 whole entry, looked up) above

[16] = target: T1, Protein cereblon/NAD-dependent protein deacetylase sirtuin-2 (Homo sapiens); assay: Protac activity at CRBN/SIRT2 in human MCF7 cells assessed as SIRT2 degradation at 0.5 uM after 48 hrs by immunoblot analysis; type: cell-based; summary of the method: as §1
[17] = target: T3, Protein cereblon/NAD-dependent protein deacetylase sirtuin-1 (Homo sapiens); assay: Protac activity at CRBN/SIRT1 in human BT549 cells assessed as SIRT1 degradation at 5 to 10 uM after 48 hrs by immunoblot analysis; type: cell-based; conditions: BT-549, dose microM 5-10, time 48.0 hrs; summary of the method: as §7
[18] = target: T1, Protein cereblon/NAD-dependent protein deacetylase sirtuin-2 (Homo sapiens); assay: Protac activity at CRBN/SIRT2 in human MDA-MB-231 cells assessed as SIRT2 degradation after 48 hrs by immunoblot analysis; type: cell-based
Summary of the method: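 In MDA-MB-231 and MDA-MB-468 cells, SIRT2 was assessed by immunoblot after compound treatment.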

T1 sequence (Q96SW2 whole entry, looked up, one chain of several): as the sequence (Q96SW2 whole entry, looked up) above

## CCCCCCCCCCCCCC(=S)NCCCC[C@H](NC(=O)CCOCCOCCOCCOCCNc1cccc2c1C(=O)N(C1CCC(=O)NC1=O)C2=O)C(=O)Nc1ccccc1 (stereo partly drawn)
[1]
  Activity: inactive
[2]
  pIC50: < 4.08
[3]
  Activity: Tde
[4]
  pIC50: < 4.08
[5]
  Ratio: 0.36
[6]
  Activity: Active
[7]
  Activity: inactive
[8]
  Activity: inactive
[9]
  Activity: inactive
[10]
  Activity: Active
[11]
  Activity: inactive
[12]
  Activity: Active
[13]
  Activity: Active
[14]
  pIC50: < 4.08
[15]
  Activity: inactive
[16]
  Activity: Active
[17]
  Activity: inactive
[18]
  Activity: Active

— ChEMBL document CHEMBL4725483, “Simultaneous Inhibition of SIRT2 Deacetylase and Defatty-Acylase Activities via a PROTAC Strategy” (ACS Med Chem Lett, 2020)
